Measurements as given in ChEMBL document CHEMBL1154044, “5-Nitro-2-furyl derivative actives against Trypanosoma cruzi: preliminary in vivo studies” (Eur J Med Chem, 2009).

What was measured:
[1] = test system: Mus musculus; test: Toxicity in CD1 mouse assessed as glutamic-oxalacetate transaminase level at 300 mg/kg, ip after 3 days; format: organism-based; parameters: dose 300 mg/kg, route intraperitoneal; conditions: in vivo, 72 h
In short: (§1)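 Healthy female CD1 mice (5–7 per group) received a single oral dose of 450 mg/kg or an i.p. dose of 300 mg/kg, with vehicle controls. On day 3 they were sacrificed under ether anaesthesia. Blood was drawn from the subclavian artery and kept at 0 °C in EDTA or heparin. Leukocytes, haemoglobin, haematocrit, GPT and GOT were measured within 24 h and compared with normal ranges.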

[2] = test system: Mus musculus; test: Toxicity in CD1 mouse intestine at 450 mg/kg, po after 3 days by histological study; format: organism-based; parameters: dose 450 mg/kg, route oral; conditions: in vivo, 72 h
In short: (§2)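 Healthy female CD1 mice (20–22 g), 5–7 per group, given a single oral (intragastric) or i.p. dose in saline:Tween 80 (4:1) vehicle. Sacrificed on day 3 after ether anaesthesia. Organs fixed in 10% aqueous formalin for histology. Scored against untreated animals from no change to +++ (many changes).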

[3] = test system: Mus musculus; test: Toxicity in CD1 mouse heart at 300 mg/kg, ip after 3 days by histological study; format: organism-based; parameters: dose 300 mg/kg, route intraperitoneal; conditions: in vivo, 72 h; in short: as §2
[4] = test system: Mus musculus; test: Toxicity in CD1 mouse assessed as survival at 300 mg/kg, ip after 3 days; format: organism-based; parameters: dose 300 mg/kg, route intraperitoneal; conditions: in vivo, 72 h
In short: (§3)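 Healthy 2-month-old female CD1 mice (20–22 g), groups of 5–7, given one oral dose by intragastric syringe or one i.p. injection. Compound suspended in saline:Tween 80 (4:1) with sonication just before dosing; vehicle-treated controls included. Weighed and observed daily over 3 days for skin, physical aspect, activity and faeces; survival recorded at day 3.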

[5] = test system: Mus musculus; test: Toxicity in CD1 mouse assessed as survival at 450 mg/kg, po after 3 days; format: organism-based; parameters: dose 450 mg/kg, route oral; conditions: in vivo, 72 h; in short: as §3
[6] = test system: Mus musculus; test: Toxicity in CD1 mouse intestine at 300 mg/kg, ip after 3 days by histological study; format: organism-based; parameters: dose 300 mg/kg, route intraperitoneal; conditions: in vivo, 72 h; in short: as §2
[7] = test system: Mus musculus; test: Toxicity in CD1 mouse assessed as haemoglobin level at 450 mg/kg, po after 3 days; format: organism-based; parameters: dose 450 mg/kg, route oral; conditions: in vivo, 72 h; in short: as §1
[8] = test system: Mus musculus; test: Toxicity in CD1 mouse brain at 300 mg/kg, ip after 3 days by histological study; format: organism-based; parameters: dose 300 mg/kg, route intraperitoneal; conditions: in vivo, 72 h; in short: as §2
[9] = test system: Mus musculus; test: Toxicity in CD1 mouse assessed as increase in weight respect to day zero at 300 mg/kg, ip after 3 days; format: organism-based; parameters: dose 300 mg/kg, route intraperitoneal; conditions: in vivo, 72 h
In short: (§4)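 Healthy 2-month-old female CD1 mice (20–22 g, 5–7 per group) received one dose. Oral doses of 450 or 300 mg/kg were given by intragastric syringe; i.p. doses of 300 or 150 mg/kg by injection. Drugs were suspended in saline:Tween 80 (4:1), and a vehicle-only control was included. Mice were weighed and observed daily for 3 days. Weight change is expressed as percent relative to day zero.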

[10] = test system: Mus musculus; test: Toxicity in CD1 mouse lung at 450 mg/kg, po after 3 days by histological study; format: organism-based; parameters: dose 450 mg/kg, route oral; conditions: in vivo, 72 h; in short: as §2
[11] = test system: Mus musculus; test: Toxicity in CD1 mouse assessed as decrease in weight respect to day zero at 450 mg/kg, po after 3 days; format: organism-based; parameters: dose 450 mg/kg, route oral; scale not given: the % may be the effect or the level left; conditions: in vivo, 72 h; in short: as §4
[12] = test system: Mus musculus; test: Toxicity in CD1 mouse assessed as glutamic-oxalacetate transaminase level at 450 mg/kg, po after 3 days; format: organism-based; parameters: dose 450 mg/kg, route oral; conditions: in vivo, 72 h; in short: as §1
[13] = test system: Mus musculus; test: Toxicity in CD1 mouse assessed as glutamic-pyruvate transaminase level at 450 mg/kg, po after 3 days; format: organism-based; parameters: dose 450 mg/kg, route oral; conditions: in vivo, 72 h; in short: as §1
[14] = test system: Mus musculus; test: Toxicity in CD1 mouse assessed as hematocrite level at 300 mg/kg, ip after 3 days; format: organism-based; parameters: dose 300 mg/kg, route intraperitoneal; conditions: in vivo, 72 h; in short: as §1
[15] = test system: Trypanosoma cruzi; test: Growth inhibition of Trypanosoma cruzi Tulahuen 2 epimastigote at 5 uM after 5 days; format: functional; conditions: Trypanosoma cruzi, Tulahuen 2, 120 h; read-out: GI
[16] = test system: Mus musculus; test: Toxicity in CD1 mouse assessed as glutamic-pyruvate transaminase level at 300 mg/kg, ip after 3 days; format: organism-based; parameters: dose 300 mg/kg, route intraperitoneal; conditions: in vivo, 72 h; in short: as §1
[17] = test system: Mus musculus; test: Toxicity in CD1 mouse kidney at 450 mg/kg, po after 3 days by histological study; format: organism-based; parameters: dose 450 mg/kg, route oral; conditions: in vivo, 72 h; in short: as §2
[18] = test system: Mus musculus; test: Toxicity in CD1 mouse brain at 450 mg/kg, po after 3 days by histological study; format: organism-based; parameters: dose 450 mg/kg, route oral; conditions: in vivo, 72 h; in short: as §2
[19] = test system: Mus musculus; test: Toxicity in CD1 mouse liver at 300 mg/kg, ip after 3 days by histological study; format: organism-based; parameters: dose 300 mg/kg, route intraperitoneal; conditions: in vivo, 72 h; in short: as §2
[20] = test system: Mus musculus; test: Toxicity in CD1 mouse liver at 450 mg/kg, po after 3 days by histological study; format: organism-based; parameters: dose 450 mg/kg, route oral; conditions: in vivo, 72 h; in short: as §2
[21] = test system: Mus musculus; test: Toxicity in CD1 mouse lung at 300 mg/kg, ip after 3 days by histological study; format: organism-based; parameters: dose 300 mg/kg, route intraperitoneal; conditions: in vivo, 72 h; in short: as §2
[22] = test system: Mus musculus; test: Toxicity in CD1 mouse assessed as haemoglobin level at 300 mg/kg, ip after 3 days; format: organism-based; parameters: dose 300 mg/kg, route intraperitoneal; conditions: in vivo, 72 h; in short: as §1
[23] = test system: Mus musculus; test: Toxicity in CD1 mouse heart at 450 mg/kg, po after 3 days by histological study; format: organism-based; parameters: dose 450 mg/kg, route oral; conditions: in vivo, 72 h; in short: as §2
[24] = test system: Mus musculus; test: Toxicity in CD1 mouse kidney at 300 mg/kg, ip after 3 days by histological study; format: organism-based; parameters: dose 300 mg/kg, route intraperitoneal; conditions: in vivo, 72 h; in short: as §2
[25] = test system: Mus musculus; test: Toxicity in CD1 mouse assessed as leukocyte level at 300 mg/kg, ip after 3 days; format: organism-based; parameters: dose 300 mg/kg, route intraperitoneal; conditions: in vivo, 72 h; in short: as §1
[26] = test system: Mus musculus; test: Toxicity in CD1 mouse assessed as leukocyte level at 450 mg/kg, po after 3 days; format: organism-based; parameters: dose 450 mg/kg, route oral; conditions: in vivo, 72 h; in short: as §1
[27] = test system: Mus musculus; test: Toxicity in CD1 mouse assessed as hematocrite level at 450 mg/kg, po after 3 days; format: organism-based; parameters: dose 450 mg/kg, route oral; conditions: in vivo, 72 h; in short: as §1

SMILES | Activity [1] | Activity [2] | Activity [3] | Activity [4] | Activity [5] | Activity [6] | Activity [7] | Activity [8] | Activity [9] | Activity [10] | Activity [11] | Activity [12] | Activity [13] | inhibition of growth at 5 µM [15] | Activity [16] | Activity [17] | Activity [18] | Activity [19] | Activity [20] | Activity [21] | also measured
CCCCOC(=O)N/N=C/C=C/c1ccc([N+](=O)[O-])o1 | 76.5 IU/L | Non-toxic | Non-toxic | Non-toxic | Non-toxic | Non-toxic | 13.5 g/dL | Non-toxic | 2% | Non-toxic | 2% | 72 IU/L | 22.6 IU/L | 87% | 17 IU/L | Non-toxic | Non-toxic | Toxic | Toxic | Non-toxic | Activity [14]: 37.2%; Activity [22]: 11.8 g/dL; Activity [23]: Non-toxic; Activity [24]: Non-toxic; Activity [25]: 31800 µL⁻¹; Activity [26]: 26600 µL⁻¹
CCCCCCCOC(=O)N/N=C/C=C/c1ccc([N+](=O)[O-])o1 | 77.7 IU/L | Non-toxic | Non-toxic | Non-toxic | Non-toxic | Non-toxic | 13.4 g/dL | Non-toxic | 4% | Non-toxic | 0% | 139 IU/L | 62.7 IU/L | 90% | 46.1 IU/L | Non-toxic | Non-toxic | Toxic | Toxic | Non-toxic | Activity [27]: 39.4%; Activity [22]: 14.2 g/dL; Activity [23]: Non-toxic; Activity [24]: Non-toxic; Activity [25]: 11100 µL⁻¹; Activity [26]: 9010 µL⁻¹
